These results are taken from publication PMC8884033 (Journal of medicinal chemistry, 2021).

One data set concerns other kinases. As to the kind of experiment: KINOMEScan screen. The class given is binding. The conditions noted are these: KINOMEScan at 10 μM.
Data set [1] addresses T1, recombinant human GALK1 (Homo sapiens, UniProt P51570). The settings on record: read-out: IC50 against human recombinant GALK1; previously reported lead; cited from earlier work.
Data set [2] deals with T2, mouse recombinant GALK1 (Mus musculus, UniProt Q9R0N0). The settings on record: read-out: IC50 against mouse recombinant GALK1; previously reported lead; cited from earlier work.
T2 sequence (Q9R0N0 whole entry): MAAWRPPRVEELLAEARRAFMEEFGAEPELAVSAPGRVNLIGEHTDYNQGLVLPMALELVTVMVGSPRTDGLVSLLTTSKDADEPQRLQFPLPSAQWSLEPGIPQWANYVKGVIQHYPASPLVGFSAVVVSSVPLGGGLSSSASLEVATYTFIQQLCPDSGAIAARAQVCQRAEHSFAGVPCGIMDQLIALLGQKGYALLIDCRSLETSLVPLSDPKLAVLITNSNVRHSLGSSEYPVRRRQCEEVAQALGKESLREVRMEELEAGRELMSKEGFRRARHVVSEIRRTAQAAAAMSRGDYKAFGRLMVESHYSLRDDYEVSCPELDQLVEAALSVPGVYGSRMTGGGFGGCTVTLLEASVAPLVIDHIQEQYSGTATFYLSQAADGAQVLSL
The next data set concerns GALK2. The settings on record: cited from earlier work.
For data set [3], the system named is Fibroblasts derived from GALT-deficient patients. The conditions noted are these: primary fibroblast cells from patients with classic galactosemia; cited from earlier work.
Data set [4] addresses T1, recombinant human GALK1. The experiment in a line: GALK1 biochemical assay. The settings on record: for fold improvement in potency compared to compound 2: ratio of GALK1 IC50 vs 2.
A short description of data set [5]: Parallel artificial membrane permeability assay. The data set is classed as in vitro ADME. The conditions noted are these: pH 7.4. The procedure, abridged:
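Stirred double-sink PAMPA with a lipid/dodecane membrane designed to model GI passive permeability. Donor and acceptor both at pH 7.4. Test compound from 10 mM DMSO stock, diluted to 0.05 mM in pH 7.4 buffer (0.5% DMSO final). Permeation ran 30 min at room temperature with donor stirring. Donor and acceptor concentrations read by UV plate reader.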

The target in data set [6] is T2, mouse recombinant GALK1. As to the kind of experiment: GALK1 biochemical assay, mouse enzyme.
The subject of data set [7] is Fibroblasts derived from GALT-deficient patients. As to the kind of experiment: Cellular Gal-1P accumulation assay after galactose challenge. The data set is classed as cell-based, human. The conditions noted are these: at 3 μM, patient fibroblasts. The procedure, abridged: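 GALT-deficient patient fibroblasts kept in galactose-free DMEM with 10% FBS. Inhibitor added at set concentrations for 2 to 4 h at 37 °C. Galactose then added to 0.05% for a 4 h challenge. Cells PBS-washed twice and lysed in ice-cold hypotonic buffer (25 mM Tris-HCl pH 7.4, 25 mM NaCl, 0.5 mM EDTA, protease inhibitors). Lysate needle-sheared, then spun 16,000g for 20 min at 4 °C. Gal-1P measured by alkaline phosphatase-coupled method and normalized to protein.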

A short description of data set [8]: Human liver microsome stability. The data set is classed as in vitro ADME. The settings on record: liver microsomes, pH 7.4. Background: Microsomes from liver hold many membrane-bound enzymes, among them those of drug oxidation.
A short description of data set [9]: Mouse pharmacokinetic studies. The class given is in vivo, CD1 mice. In a few lines: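 Fed CD1 mice, 6–8 weeks old, ~25–30 g. Given single IP (50 mpk), PO (30 mpk) or IV doses as solutions in 5% NMP/25% PEG 300/70% of 15% w/w Kolliphor HS 15 in water (5, 3 and 0.6 mg/mL for IP, PO and IV). Heart-puncture blood taken into heparin-Na from 3 mice per time, 5 min–24 h. Plasma analysed by LC/MS/MS. Once-daily cageside observations.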

Where [10] appears, read: male, CD1, mouse, plasma, iv, 3 mg/kg.

A value given as a limit tells only on which side of the number the result lay.

T1 sequence (P51570 whole entry): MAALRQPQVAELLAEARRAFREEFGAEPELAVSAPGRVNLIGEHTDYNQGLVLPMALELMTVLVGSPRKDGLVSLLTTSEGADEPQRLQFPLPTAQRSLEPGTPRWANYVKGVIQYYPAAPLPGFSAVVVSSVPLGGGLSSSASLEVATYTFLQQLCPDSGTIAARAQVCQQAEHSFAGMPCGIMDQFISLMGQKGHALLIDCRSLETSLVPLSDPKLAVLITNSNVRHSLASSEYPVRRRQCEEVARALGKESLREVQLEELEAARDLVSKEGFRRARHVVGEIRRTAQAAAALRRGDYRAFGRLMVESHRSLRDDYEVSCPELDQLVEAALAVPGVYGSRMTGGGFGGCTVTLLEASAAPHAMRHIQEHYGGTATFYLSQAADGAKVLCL

In general, IC50 refers to the point on the concentration scale where inhibition reaches its midpoint. As to `O=C1CCCC2=C1C(c1[nH]ncc1Cl)N=C(Nc1nc3ccccc3o1)N2` (centres unmarked) [Compound 1], the “cross-reactivity against other kinases” value in the data set on other kinases is on record as “negligible cross-reactivity”. Besides, the IC50 was 7.69 µM at recombinant human GALK1 [1] and 13.7 µM on mouse recombinant GALK1 [2]. For the same compound, the “activity against GALK2” value with GALK2 is “inactive”. Besides, the “effect on gal-1P levels” value in data set [3] was “lowered gal-1P levels”.
Take `CC1=C(C(=O)Nc2cccc(C(=O)O)c2)C(c2ccccc2Cl)N=C(Nc2nc3ccccc3o2)N1` (centres unmarked) [Compound 15, 3-(2-(Benzo[d]oxazol-2-ylamino)-4-(2-chlorophenyl)-6-methyl-1,4-dihydropyrimidine-5-carboxamido)benzoic Acid]: the “fold improvement in potency compared to compound 2” value (from here on “fold improvement in potency”) on recombinant human GALK1 [4] is greater than 5 fold.
With `CC1=C(C(=O)Nc2ccc(C(=O)O)cc2)C(c2ccccc2Cl)N=C(Nc2nc3ccccc3o2)N1` (centres unmarked) [Compound 16, 4-(2-(Benzo[d]oxazol-2-ylamino)-4-(2-chlorophenyl)-6-methyl-1,4-dihydropyrimidine-5-carboxamido)benzoic Acid], on recombinant human GALK1 [4], the “fold improvement in potency” value is recorded as greater than 5 fold.
As for `CC1=C(C(=O)NCc2ccc(C(=O)O)cc2)C(c2ccccc2Cl)N=C(Nc2nc3ccccc3o2)N1` (centres unmarked) [Compound 25, 4-((2-(Benzo[d]oxazol-2-ylamino)-4-(2-chlorophenyl)-6-methyl-1,4-dihydropyrimidine-5-carboxamido)methyl)benzoic Acid], the “fold better than 24” value at recombinant human GALK1 [4] (GALK1 IC50 vs 24) is on record as 2 fold.
On to `CC1=C(C(=O)NCc2cn(C)cn2)C(c2ccccc2Cl)N=C(Nc2nc3ccccc3o2)N1` (centres unmarked) [Compound 32, 2-(Benzo[d]oxazol-2-ylamino)-4-(2-chlorophenyl)-6-methyl-N-((1-methyl-1H-imidazol-4-yl)methyl)-1,4-dihydropyrimidine-5-carboxamide], for which the “fold improvement in potency” value at recombinant human GALK1 [4] was 7–9 fold.
For `CC1=C(C(=O)NCc2cnn(C)c2)C(c2ccccc2Cl)N=C(Nc2nc3ccccc3o2)N1` (centres unmarked) [Compound 33, 2-(Benzo[d]oxazol-2-ylamino)-4-(2-chlorophenyl)-6-methyl-N-((1-methyl-1H-pyrazol-4-yl)methyl)-1,4-dihydropyrimidine-5-carboxamide], on recombinant human GALK1 [4], the “fold improvement in potency” value was 7–9 fold.
Consider `CC1=C(C(=O)Nc2cc(C(=O)O)ccn2)C(c2ccccc2Cl)N=C(Nc2nc3ccccc3o2)N1` (centres unmarked) [Compound 35, 2-(2-(Benzo[d]oxazol-2-ylamino)-4-(2-chlorophenyl)-6-methyl-1,4-dihydropyrimidine-5-carboxamido)isonicotinic Acid], for which the “fold improvement in potency” value at recombinant human GALK1 [4] came out at 10 fold.
Consider `CC1=C(C(=O)Nc2cc(C(=O)O)ccn2)C(c2ccccc2Cl)N=C(Nc2nc3ccc(F)cc3o2)N1` (centres unmarked) [Compound 38, 2-(4-(2-Chlorophenyl)-2-((6-fluorobenzo[d]oxazol-2-yl)amino)-6-methyl-1,4-dihydropyrimidine-5-carboxamido)isonicotinic Acid], for which the “biochemical potency against GALK1” value on recombinant human GALK1 [4] is reported as “submicromolar”.
Turning to `CC1=C(C(=O)Nc2cc(C(=O)O)ccn2)C(c2ccccc2Cl)N=C(Nc2nc3cccc(N)c3o2)N1` (centres unmarked) [Compound 53, 2-(2-((7-Aminobenzo[d]oxazol-2-yl)amino)-4-(2-chlorophenyl)-6-methyl-1,4-dihydropyrimidine-5-carboxamido)isonicotinic Acid], the “biochemical potency against GALK1” value on recombinant human GALK1 [4] was “submicromolar”. Besides, the “fold potency improvement over 35” value on recombinant human GALK1 [4] (ratio of GALK1 IC50 vs 35) was 5 fold.
What is called Papp is the rate of passage across a membrane or cell layer, normalised by area and donor concentration. Higher therefore signals ready permeation. `CC1=C(C(=O)NCc2cnn(C)c2)C(c2ccc(C)cc2Cl)N=C(Nc2nc3cccc(N)c3o2)N1` (centres unmarked) [Compound 67, 2-((7-aminobenzo[d]oxazol-2-yl)amino)-4-(2-chloro-4-methylphenyl)-6-methyl-N-((1-methyl-1H-pyrazol-4-yl)methyl)-1,4-dihydropyrimidine-5-carboxamide] showed a Papp at 30 min, 0.05 mM in data set [5] (PAMPA) of 3150 nm/s.
As usually defined, the half-life is the time in which the quantity being followed falls by half. Read a high half-life as slow decline. One may read the clearance as a measure of how efficiently the substance is removed, as volume per time. Low values mean a low capacity for elimination, high ones a high capacity for elimination. As for `CC1=C(C(=O)NCc2cnn(C)c2)C(c2ccc(C)cc2Cl)N=C(Nc2nc3ccc(F)c(N)c3o2)N1` (centres unmarked) [Compound 68, 2-((7-Amino-6-fluorobenzo[d]oxazol-2-yl)amino)-4-(2-chloro-4-methylphenyl)-6-methyl-N-((1-methyl-1H-pyrazol-4-yl)methyl)-1,4-dihydropyrimidine-5-carboxamide], the “mouse GALK1 inhibition” value at mouse recombinant GALK1 [6] is recorded as “submicromolar”. In addition, the gal-1P/protein levels in data set [7] is on record as ~ 50 % of control. The compound further showed a half-life at 1 μM in data set [8] of 47 min. Moreover, in data set [5], the PAMPA is reported as 485 10^−6 cm/s. The “time up to which plasma concentrations stay above 1 μM” value in data set [9] (IP, single 50 mg/kg dose) is reported as ~ 7 h. Further, the “time after which compound levels are below LLQ” value in data set [9] (IV, 3 mpk, plasma) was 2 h. In [9] (setting [10]), this compound showed a clearance at 24 h of 1.19 L/h/kg and a half-life of roughly 24 min.
As to `CCn1cc(CNC(=O)C2=C(C)NC(Nc3nc4cccc(N)c4o3)=NC2c2ccc(C)cc2Cl)cn1` (centres unmarked) [Compound 69, 2-((7-Aminobenzo[d]oxazol-2-yl)amino)-4-(2-chloro-4-methylphenyl)-6-methyl-N-((1-ethyl-1H-pyrazol-4-yl)methyl)-1,4-dihydropyrimidine-5-carboxamide], in [5], the PAMPA is listed as 632 10^−6 cm/s.
`CCn1cc(CNC(=O)C2=C(C)NC(Nc3nc4ccc(F)c(N)c4o3)=NC2c2ccc(C)cc2Cl)cn1` (centres unmarked) [Compound 70, 2-((7-Amino-6-fluorobenzo[d]oxazol-2-yl)amino)-4-(2-chloro-4-methylphenyl)-N-((1-ethyl-1H-pyrazol-4-yl)methyl)-6-methyl-1,4-dihydropyrimidine-5-carboxamide]: at recombinant human GALK1 [4] (6′-F vs des-fluoro 69), the “fold improvement in GALK1 inhibition over 69” value is recorded as 4 fold. Besides, the “mouse GALK1 inhibition” value at mouse recombinant GALK1 [6] is reported as “submicromolar”. In addition, in data set [5], the PAMPA was 410 10^−6 cm/s.
As to `CC1=C(C(=O)NCc2cnn(C)c2)[C@H](c2ccc(C)cc2Cl)N=C(Nc2nc3cccc(N)c3o2)N1` [Compound (R)-67, (R)-2-((7-Aminobenzo[d]oxazol-2-yl)amino)-4-(2-chloro-4-methylphenyl)-6-methyl-N-((1-methyl-1H-pyrazol-4-yl)methyl)-1,4-dihydropyrimidine-5-carboxamide], the PAMPA in data set [5] is 661 10^−6 cm/s.
As for `CCn1cc(CNC(=O)C2=C(C)NC(Nc3nc4ccc(F)c(N)c4o3)=N[C@H]2c2ccc(C)cc2Cl)cn1` [Compound (R)-70, (R)-2-((7-Amino-6-fluorobenzo[d]oxazol-2-yl)amino)-4-(2-chloro-4-methylphenyl)-N-((1-ethyl-1H-pyrazol-4-yl)methyl)-6-methyl-1,4-dihydropyrimidine-5-carboxamide], the “fold more potent than the (S)-enantiomer” value at recombinant human GALK1 [4] ((R) vs (S) enantiomer at C4) is given as 18 fold. Also, the “mouse GALK1 inhibition” value on mouse recombinant GALK1 [6] was “submicromolar”. The PAMPA in data set [5] is given as 773 10^−6 cm/s.
Turning to `CCn1cc(CNC(=O)C2=C(C)NC(Nc3nc4ccc(F)c(N)c4o3)=N[C@@H]2c2ccc(C)cc2Cl)cn1` [Compound (S)-70, (S)-2-((7-Amino-6-fluorobenzo[d]oxazol-2-yl)amino)-4-(2-chloro-4-methylphenyl)-N-((1-ethyl-1H-pyrazol-4-yl)methyl)-6-methyl-1,4-dihydropyrimidine-5-carboxamide], the PAMPA in [5] is 407 10^−6 cm/s.
